Values after ≈ are worked out from the molar mass of the structure shown. Active and inactive are the calls of the source. The rule behind the calls is not given here.
Experiments:
[1] = Unbound fraction in human plasma at 1 uM; assay type: ADME, cell-free
How it was run: (§1)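 Plasma protein binding measured at a compound concentration of 1 µM. Reported as percent unbound fraction in human, rat, dog and monkey plasma.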

Mus musculus [2] = assay: Sleep promoting activity in mouse assessed as increase in slow wave sleep at 30 mg/kg, po dosed for 5 consecutive days measured after 1 hr; assay type: functional, organism-based; design: dose 30 mg/kg
How it was run: (§2)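 Sleep architecture recorded in ambulatory mice (wild-type N = 7; OX2R KO N = 6) implanted with radio-telemetry transmitters for ECoG and EMG. Compound given at 30 mg/kg po; vehicle was 20% Vitamin E TPGS po. Balanced cross-over design over 5 consecutive treatment days. Read-out is mean within-subject change versus vehicle in active wake, SWS and REM.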

Rattus norvegicus [3] = assay: Sleep promoting activity in rat assessed as increase in slow wave sleep at 1 and 3 mg/kg, po dosed for 3 consecutive days measured after 2 hrs; assay type: functional, organism-based; design: dose 3 mg/kg
How it was run: (§3)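 Rats implanted with radio-telemetry ECoG/EMG transmitters and recorded while ambulatory. Dosed at 1 and 3 mg/kg po or with vehicle (20% Vitamin E TPGS) in a balanced cross-over over 3 consecutive days. Active wake, SWS and REM were scored in the 2 h after dosing as within-subject change versus vehicle.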

[4] = Clearance in Wistar Han rat at 10 mg/kg, po or 2 mg/kg, iv; assay type: ADME, organism-based; conditions: in vivo
How it was run: (§4)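 Pharmacokinetics in Wistar Han rats (n = 2) after intravenous and oral dosing. Oral dose was 10 mg/kg in PEG400:Tween80/water 40:10:50. IV dose was 2 mg/kg in DMSO/PEG400/water 20:60:20.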

[5] = molecular target: T1, Orexin/Hypocretin receptor type 1 (Homo sapiens, UniProt O43613); assay: Antagonist activity against human OX1R expressed in CHOK1 cells assessed as inhibition of orexin A-induced […] Ca2+ mobilization by FLIPR assay; assay type: functional, cell-based, CHO-K1
T1 sequence (O43613 whole entry): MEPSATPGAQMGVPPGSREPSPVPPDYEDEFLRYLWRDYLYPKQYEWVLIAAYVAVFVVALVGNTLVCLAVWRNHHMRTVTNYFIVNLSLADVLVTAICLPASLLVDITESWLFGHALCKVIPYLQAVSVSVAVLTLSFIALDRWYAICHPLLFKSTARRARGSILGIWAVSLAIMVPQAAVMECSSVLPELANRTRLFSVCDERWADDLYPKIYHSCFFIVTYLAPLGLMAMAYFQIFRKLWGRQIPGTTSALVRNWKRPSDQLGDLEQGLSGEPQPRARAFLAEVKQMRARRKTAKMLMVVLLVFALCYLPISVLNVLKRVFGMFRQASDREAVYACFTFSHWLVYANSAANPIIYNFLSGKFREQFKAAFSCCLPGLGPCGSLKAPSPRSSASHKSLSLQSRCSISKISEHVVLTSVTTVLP
How it was run: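 Cell-based FLIPR assay measuring Ca2+ flux as the functional read-out of orexin receptor antagonism. Target is the human orexin receptor expressed in CHO-K1 cells.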

[6] = Solubility of the compound at pH 7; assay type: physicochemical; conditions: buffer, read-out: solubility
Mus musculus [7] = assay: Sleep promoting activity in OX2R knock out mouse with targeted disruption of the Hcrtr2 gene assessed as effect on slow wave sleep at 30 mg/kg, po dosed for 5 consecutive days measured after 1 hr; assay type: functional, organism-based; design: dose 30 mg/kg; how it was run: as §2
Canis familiaris [8] = assay: Sleep promoting activity in beagle dog assessed as reduction of active wake at 0.01 and 0.05 mg/kg, po dosed for 5 consecutive days; assay type: functional, organism-based; design: dose 0.05 mg/kg; conditions: Canis lupus familiaris
How it was run: (§5)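 Beagles implanted with radio-telemetry ECoG/EMG transmitters received 0.01 and 0.05 mg/kg po or vehicle (20% Vitamin E TPGS). Balanced cross-over design over 5 consecutive days. Active wake, NREM I, NREM II (including delta sleep) and REM were scored as mean within-subject change versus vehicle.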

Mus musculus [9] = assay: Sleep promoting activity in mouse assessed as reduction of active wake at 30 mg/kg, po dosed for 5 consecutive days measured after 1 hr; assay type: functional, organism-based; design: dose 30 mg/kg; how it was run: as §2
[10] = Unbound fraction in rat plasma at 1 uM; assay type: ADME, cell-free; how it was run: as §1
[11] = Solubility of the compound at pH 7.4; assay type: physicochemical; conditions: buffer
[12] = Volume of distribution at steady state in dog at 10 mg/kg, po or 2 mg/kg, iv; assay type: ADME, organism-based, Canis lupus familiaris; conditions: in vivo, read-out: Vdss
How it was run: (§6)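 Dog pharmacokinetics determined after intravenous and oral administration.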

[13] = Half life in Wistar Han rat at 10 mg/kg, po or 2 mg/kg, iv; assay type: ADME, organism-based; conditions: in vivo; how it was run: as §4
Canis familiaris [14] = assay: Sleep promoting activity in beagle dog assessed as increase in REM sleep at 0.01 and 0.05 mg/kg, po dosed for 5 consecutive days; assay type: functional, organism-based; design: dose 0.05 mg/kg; conditions: Canis lupus familiaris; how it was run: as §5
[15] = Clearance in dog at 10 mg/kg, po or 2 mg/kg, iv; assay type: ADME, organism-based, Canis lupus familiaris; conditions: in vivo; how it was run: as §6
Mus musculus [16] = assay: Sleep promoting activity in OX2R knock out mouse with targeted disruption of the Hcrtr2 gene assessed as effect on active wake at 30 mg/kg, po dosed for 5 consecutive days measured after 1 hr; assay type: functional, organism-based; design: dose 30 mg/kg; how it was run: as §2
[17] = Half life in dog at 10 mg/kg, po or 2 mg/kg, iv; assay type: ADME, organism-based, Canis lupus familiaris; conditions: in vivo; how it was run: as §6
[18] = Ratio of drug level in CSF to plasma in rat; assay type: ADME; conditions: CSF and plasma
[19] = Permeability in pig LLC-PK1 cells; assay type: ADME, cell-based, Sus scrofa; conditions: read-out: permeability
How it was run: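 Passive permeability measured in LLC-PK1 cells and expressed in cm/s.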

Mus musculus [20] = assay: Sleep promoting activity in OX2R knock out mouse with targeted disruption of the Hcrtr2 gene assessed as effect on REM sleep at 30 mg/kg, po dosed for 5 consecutive days measured after 1 hr; assay type: functional, organism-based; design: dose 30 mg/kg; how it was run: as §2
[21] = Oral bioavailability in Wistar Han rat at 10 mg/kg; assay type: ADME, organism-based; conditions: in vivo; how it was run: as §4
P-gp [22] = assay: Substrate activity at human P-gp assessed as efflux ratio in cell based assay; assay type: ADME; conditions: not told
Rattus norvegicus [23] = assay: Sleep promoting activity in rat assessed as reduction of active wake at 1 and 3 mg/kg, po dosed for 3 consecutive days measured after 2 hrs; assay type: functional, organism-based; design: dose 3 mg/kg; how it was run: as §3
[24] = Intrinsic clearance in human microsomes; assay type: ADME, Microsome
Mus musculus [25] = assay: Sleep promoting activity in mouse assessed as effect on REM sleep at 30 mg/kg, po dosed for 5 consecutive days measured after 1 hr; assay type: functional, organism-based; design: dose 30 mg/kg; how it was run: as §2
Canis familiaris [26] = assay: Sleep promoting activity in beagle dog assessed as increase in REM2 sleep at 0.01 and 0.05 mg/kg, po dosed for 5 consecutive days; assay type: functional, organism-based; design: dose 0.05 mg/kg; conditions: Canis lupus familiaris, in the assay text read “NREM2 sleep” for “REM2 sleep”; how it was run: as §5
[27] = Unbound fraction in monkey plasma at 1 uM; assay type: ADME, cell-free, Macaca mulatta; conditions: rhesus monkey; how it was run: as §1
Rattus norvegicus [28] = assay: Sleep promoting activity in rat assessed as increase in REM sleep at 1 and 3 mg/kg, po dosed for 3 consecutive days measured after 2 hrs; assay type: functional, organism-based; design: dose 3 mg/kg; how it was run: as §3
P-gp [29] = assay: Substrate activity at rat P-gp assessed as efflux ratio in cell based assay; assay type: ADME; conditions: not told
[30] = Lipophilicity, log D of the compound by HPLC method; assay type: physicochemical; conditions: read-out: logD
Homo sapiens = species on record: Homo sapiens; assay: Inhibition of CYP450 (unknown origin)
[31] = Volume of distribution at steady state in Wistar Han rat at 10 mg/kg, po or 2 mg/kg, iv; assay type: ADME, organism-based; conditions: in vivo, read-out: Vdss; how it was run: as §4
Canis familiaris [32] = assay: Sleep promoting activity in beagle dog assessed as increase in non-REM NREM1 sleep at 0.01 and 0.05 mg/kg, po dosed for 5 consecutive days; assay type: functional, organism-based; design: dose 0.05 mg/kg; conditions: Canis lupus familiaris; how it was run: as §5
CHO-K1 = assay: Selectivity index, ratio of IC50 for human OX1R expressed in CHOK1 cells to IC50 for human OX2R expressed in CHOK1 cells by FLIPR assay; assay type: cell-based
How it was run: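 Ratio of OX1R FLIPR IC50 to OX2R FLIPR IC50. Both come from Ca2+-flux assays on human orexin receptors expressed in CHO-K1 cells, each averaged over n ≥ 2 experiments.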

[33] = Unbound fraction in dog plasma at 1 uM; assay type: ADME, cell-free, Canis lupus familiaris; how it was run: as §1
[34] = Induction of CYP450 (unknown origin); assay type: ADME; conditions: human
[35] = Oral bioavailability in dog at 10 mg/kg; assay type: ADME, organism-based, Canis lupus familiaris; conditions: in vivo; how it was run: as §6
Canis familiaris [36] = assay: Sleep promoting activity in beagle dog assessed as increase in delta sleep at 0.01 and 0.05 mg/kg, po dosed for 5 consecutive days; assay type: functional, organism-based; design: dose 0.05 mg/kg; conditions: Canis lupus familiaris; how it was run: as §5

Structure (SMILES): C[C@@H]1CC[C@@H](Oc2cc(C#N)ccn2)CN1C(=O)c1ccccc1-c1ncccn1
- fraction unbound at 1 µM [1]: 0.028
- Activity (Mus musculus [2]): Active
- Activity (Rattus norvegicus [3]): Active
- clearance [4]: 37 mL/min/kg
- IC50 [5]: 4.9 µM
- solubility [6]: 183 µM (≈ 73.1 µg/mL)
- Activity (Mus musculus [7]): inactive
- Activity (Canis familiaris [8]): Dose-dependent effect
- Activity (Mus musculus [9]): Active
- fraction unbound at 1 µM [10]: 0.076
- solubility [11]: 250 µg/mL (≈ 626 µM)
- Vd [12]: 0.97 L/kg
- half-life [13]: 4.3 h
- Activity (Canis familiaris [14]): Active
- clearance [15]: 15 mL/min/kg
- Activity (Mus musculus [16]): inactive
- half-life [17]: 0.8 h
- Kp [18]: 0.1
- Papp [19]: 33 ×10⁻⁶ cm/s
- Activity (Mus musculus [20]): inactive
- bioavailability [21]: 80%
- efflux ratio (P-gp [22]): 0.7
- Activity (Rattus norvegicus [23]): Active
- CLint scaled [24]: 17 mL/min/kg
- Activity (Mus musculus [25]): inactive
- Activity (Canis familiaris [26]): Dose-dependent effect
- fraction unbound at 1 µM [27]: 0.239
- Activity (Rattus norvegicus [28]): Active
- efflux ratio (P-gp [29]): 2.3
- logD [30]: 2.9
- inhibition (Homo sapiens): inactive
- Vd [31]: 1.3 L/kg
- Activity (Canis familiaris [32]): Dose-dependent effect
- Ratio IC50 (CHO-K1): 174
- fraction unbound at 1 µM [33]: 0.166
- Activity [34]: Not Active
- bioavailability [35]: 53%
- Activity (Canis familiaris [36]): Dose-dependent effect

Reference: ChEMBL document CHEMBL3425449, “Identification of MK-8133: An orexin-2 selective receptor antagonist with favorable development properties” (Bioorg Med Chem Lett, 2015)
